We go through 44 compounds from ChEMBL document CHEMBL5523707, “Novel Inhibitory Site Revealed by XAP044 Mode of Action on the Metabotropic Glutamate 7 Receptor Venus Flytrap Domain” (J Med Chem, 2024).

As usually defined, the Emax is the greatest response seen or fitted, relative to the assay's reference. A word on the EC50: it is the concentration needed to bring the measured effect to its halfway point. Usually pEC50 stands for the EC50 on a negative log10 scale, so that one unit is a factor of ten.

Calls of active or inactive are those of the source. The rule behind the calls is not given here. Where only a bound is given, the exact number is not on record here.

In assay [1] the target is Metabotropic glutamate receptor 7 (Rattus norvegicus) (UniProt P35400). The assay can be described thus: Antagonist activity against LSP4-202-induced rat mGlu7 activation transfected in HEK293 cells co-transfected with chimeric Gqi9 assessed as decrease in LSP4-202 potency by measuring LSP4-202 pEC50 incubated for 24 hrs by IP-one HTRF assay. In kind it is functional, cell-based. The essentials: (§1)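 IP-One HTRF IP1 read-out in HEK293 transiently expressing rat mGlu7 plus chimeric Gqα9, 24 h after electroporation. LSP4-2022 concentration-response was tested with derivatives at 30 or 100 µM. Gives pEC50, pEC50/pEC50 control ratio, and max as % of LSP4-2022 maximal effect over basal. Triplicates, n independent experiments; paired t-test.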
Chain of Metabotropic glutamate receptor 7 (Rattus norvegicus) (P35400 whole entry): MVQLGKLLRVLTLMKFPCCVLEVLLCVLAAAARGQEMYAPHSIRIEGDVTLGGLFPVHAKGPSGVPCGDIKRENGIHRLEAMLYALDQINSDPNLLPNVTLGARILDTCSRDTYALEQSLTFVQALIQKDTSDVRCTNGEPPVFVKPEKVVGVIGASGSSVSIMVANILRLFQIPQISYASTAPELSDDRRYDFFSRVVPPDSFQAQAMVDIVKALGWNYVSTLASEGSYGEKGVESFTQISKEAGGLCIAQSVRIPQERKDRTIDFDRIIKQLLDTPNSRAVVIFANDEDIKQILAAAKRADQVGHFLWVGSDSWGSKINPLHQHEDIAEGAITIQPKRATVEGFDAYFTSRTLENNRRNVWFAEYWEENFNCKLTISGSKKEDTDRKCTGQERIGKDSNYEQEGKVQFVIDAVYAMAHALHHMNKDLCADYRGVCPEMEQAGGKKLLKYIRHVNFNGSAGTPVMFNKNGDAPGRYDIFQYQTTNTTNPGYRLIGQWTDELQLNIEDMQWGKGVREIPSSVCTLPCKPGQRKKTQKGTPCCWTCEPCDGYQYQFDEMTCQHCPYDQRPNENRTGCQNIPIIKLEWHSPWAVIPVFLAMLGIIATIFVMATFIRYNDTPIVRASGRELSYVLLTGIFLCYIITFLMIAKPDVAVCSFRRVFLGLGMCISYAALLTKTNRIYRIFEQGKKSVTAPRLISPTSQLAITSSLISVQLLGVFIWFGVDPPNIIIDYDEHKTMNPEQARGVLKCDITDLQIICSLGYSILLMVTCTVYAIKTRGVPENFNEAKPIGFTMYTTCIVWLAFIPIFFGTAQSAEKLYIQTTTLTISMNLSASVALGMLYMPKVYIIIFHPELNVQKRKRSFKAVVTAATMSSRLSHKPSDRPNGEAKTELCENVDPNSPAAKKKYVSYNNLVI

The species named for assay [2] is Rattus norvegicus. The assay can be described thus: Ratio of pEC50 for antagonist activity against LSP4-202-induced rat mGlu7 activation transfected in HEK293 cells co-transfected with chimeric Gqi9 assessed as decrease in LSP4-202 potency to pEC50 for LSP4-202-induced rat mGlu7 activation transfected in HEK293 cells co-transfected with chimeric Gqi9. In kind it is cell-based. The essentials:
as §1

Assay [3] deals with Metabotropic glutamate receptor 7 (Rattus norvegicus) (UniProt P35400). Kind of assay: Antagonist activity against LSP4-202-induced rat mGlu7 activation transfected in HEK293 cells co-transfected with chimeric Gqi9 assessed as decrease in LSP4-202 potency by measuring LSP4-202 maximum efficacy at 30 to 100 uM incubated for 24 hrs by IP-one HTRF assay relative to control. In kind it is functional, cell-based. Conditions: filed as antagonist, dose 30-100 µM. The essentials: as §1
(In general: In TR-FRET formats the signal depends on donor and acceptor labels being close together.)

The target in assay [4] is Metabotropic glutamate receptor 7 (Rattus norvegicus, UniProt P35400). Kind of assay: Antagonist activity against rat mGlu7 activation transfected in HEK293 cells co-transfected with chimeric Gqi9 incubated for 24 hrs in presence of LSP4-2022 by IP-one HTRF assay. In kind it is functional, cell-based. The essentials: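 Inhibition curves were run with increasing inhibitor concentrations against IP1 production by 30 µM LSP4-2022. Rat mGlu7 was co-expressed with Gqα9 in HEK293 and assayed 24 h post-transfection with IP-One HTRF. IC50/pIC50 are means ± sem of independent experiments in triplicates. pIC50 compared to reference by unpaired t-test.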
Chain of Metabotropic glutamate receptor 7 (P35400 whole entry): as above

For assay [5], the species on record is Rattus norvegicus. Kind of assay: Ratio of pEC50 for antagonist activity against LSP4-202 induced wild type rat mGlu7 assessed as decrease in LSP4-202 potency by measuring LSP4-202 pEC50 at 30 uM to pEC50 for LSP4-202-induced wild type rat mGlu7.
The species entered for assay [6] is Rattus norvegicus. The assay can be described thus: Ratio of pEC50 for antagonist activity against LSP4-202 induced rat mGlu7 S229A mutant assessed as decrease in LSP4-202 potency by measuring LSP4-202 pEC50 at 100 uM to pEC50 for LSP4-202-induced rat mGlu7 S229A mutant.
Assay [7] is filed under the species Rattus norvegicus. Kind of assay: Ratio of pEC50 for antagonist activity against LSP4-202 induced wild type rat mGlu7 assessed as decrease in LSP4-202 potency by measuring LSP4-202 pEC50 at 3 uM to pEC50 for LSP4-202-induced wild type rat mGlu7.
Assay [8] is filed under the species Rattus norvegicus. Kind of assay: Ratio of pEC50 for antagonist activity against LSP4-202 induced rat mGlu7 S229A mutant assessed as decrease in LSP4-202 potency by measuring LSP4-202 pEC50 at 10 uM to pEC50 for LSP4-202-induced rat mGlu7 S229A mutant.
The nature of assay [9]: Antagonist activity against LSP4-202-induced rat mGlu7 […] mutant assessed as decrease in LSP4-202 potency by measuring LSP4-202 pEC50 at 10 uM.
The species entered for assay [10] is Rattus norvegicus. Kind of assay: Ratio of pEC50 for antagonist activity against LSP4-202 induced rat mGlu7 S229A mutant assessed as decrease in LSP4-202 potency by measuring LSP4-202 pEC50 at 30 uM to pEC50 for LSP4-202-induced rat mGlu7 S229A mutant.
The target of assay [11] is Metabotropic glutamate receptor 7 (Rattus norvegicus) (UniProt P35400). The assay can be described thus: Competitive antagonist activity against rat mGlu7 receptor assessed as decrease in LSP4-202 effect at 0.3 to 30 uM by Schild plot analysis. Conditions: filed as antagonist, dose 0.3-30 µM. The essentials:
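Schild analysis used the shift of LSP4-2022 concentration-response curves in IP-One IP1 assays. Cells were HEK293 co-transfected with rat mGlu7 and Gqα9. Data are means ± sem of 3 to 11 experiments run in triplicates.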

Assay [12] is described as follows: Antagonist activity against LSP4-202-induced rat mGlu7 […] mutant assessed as decrease in LSP4-202 potency by measuring LSP4-202 pEC50 at 30 uM.
The species entered for assay [13] is Rattus norvegicus. The assay can be described thus: Ratio of pEC50 for antagonist activity against LSP4-202 induced wild type rat mGlu7 assessed as decrease in LSP4-202 potency by measuring LSP4-202 pEC50 at 10 uM to pEC50 for LSP4-202-induced wild type rat mGlu7.
Assay [14] is described as follows: Antagonist activity against LSP4-202-induced rat mGlu7 […] mutant assessed as decrease in LSP4-202 potency by measuring LSP4-202 pEC50 at 100 uM.

On to `O=c1c2ccc(F)cc2oc2c1oc1ccc(I)cc12`, for which, in assay [1], the inhibition entry was “inactive”.
Still for that read-out and setting: the entry for `O=c1c2ccccc2oc2c1oc1ccc(Br)cc12` is “inactive”.
For `COc1ccc(C(=O)COc2ccc(C#N)cc2)cc1`, the Ratio in the assay listed under Rattus norvegicus [2] worked out at 0.95. The Emax in assay [3] was 89.4%.
The like results for `COc1ccc(OCC(=O)c2ccc(O)cc2)cc1` were, in that order, 0.96 and 97.6%.
The like results for `O=C(COc1cccc(I)c1)c1ccc(O)cc1` were, in that order, 1.02 and 102%.
The like results for `O=C(COc1c(Cl)cc(Br)cc1Cl)c1ccc(O)cc1` were, in that order, 1.01 and 101%.
With `Cc1cc(OCC(=O)c2ccc(O)cc2)ccc1I`, in the assay listed under Rattus norvegicus [2], the Ratio is 0.96. Further, in [3], the Emax was 97.5%.
With `O=C(COc1ccc(F)cc1F)c1ccc(O)cc1`, the Ratio in the assay listed under Rattus norvegicus [2] came out at 1.04. For the same compound, the Emax in assay [3] was 100%.
Regarding `COc1ccc(C(=O)COc2ccc(I)c(C)c2)cc1`, in the assay listed under Rattus norvegicus [2], the Ratio was determined as 0.97. Besides, the maximal effect (Emax) in [3] turned out to be 95.9%.
For `N#Cc1c(F)cc(OCC(=O)c2ccc(O)cc2)cc1F` the same measures were 1.03 and 94.2%.
On to `O=c1c2ccccc2oc2c1sc1ccccc12`, for which, in assay [1], the inhibition result is “inactive”.
For the compound `O=C(COc1ccc(Cl)cc1)c1ccc(O)cc1`, the Ratio in the assay filed under Rattus norvegicus [2] amounted to 0.83. The Emax in [3] came out at 98.5%.
For `O=C(COc1ccc([N+](=O)[O-])cc1)c1ccc(O)cc1`, the Ratio in the assay listed under Rattus norvegicus [2] came to 0.87. For the same compound, in [3], the Emax amounted to 98.5%.
The like results for `Cc1ccc(OCC(=O)c2ccc(O)cc2)cc1` were, in that order, 0.96 and 95.4%.
As to `O=c1c2ccc(O)cc2oc2c1oc1cc(I)ccc12`, in assay [1], the inhibition result was “inactive”.
For `Cc1cc(I)ccc1OCC(=O)c1ccc(O)cc1`, in the assay listed under Rattus norvegicus [2], the Ratio came to 0.97. Moreover, in assay [3], the Emax is 98.3%.
For `O=C(COc1ccc(Br)cc1)c1ccc(O)cc1` the same measures were 0.81 and 99.2%.
The like results for `O=C(COc1ccc(O)cc1)c1ccc(O)cc1` were, in that order, 1.06 and 88.1%.
Take `O=C(COc1ccc(Br)cc1F)c1ccc(O)cc1`: in the assay listed under Rattus norvegicus [2], the Ratio was 0.76. Moreover, the Emax in assay [3] was 87.3%. Further, the values for the IC50 in assay [4] (read-out: IC50) and in [4] (read-out: pIC50 (converted)) were 2.6 µM and 2.24 µM, respectively.
As for `O=C(COc1ccc(Br)cc1Br)c1ccc(O)cc1`, the Ratio in the assay filed under Rattus norvegicus [2] amounted to 0.97. Also, the Emax in assay [3] came to 96.1%.
For the compound `COc1ccc(C(=O)COc2ccc(I)cc2)cc1OC`, in the assay filed under Rattus norvegicus [2], the Ratio worked out at 1.05. Moreover, the Emax in assay [3] turned out to be 80.4%.
For `O=C(O)c1ccc(OCC(=O)c2ccc(O)cc2)cc1` the same measures were 1.07 and 98.6%.
Take `NS(=O)(=O)c1ccc(OCC(=O)c2ccc(O)cc2)cc1`: the Ratio in the assay listed under Rattus norvegicus [2] came out at 1.06. Besides, in assay [3], the Emax worked out at 89.2%.
As to `COc1ccc2c(=O)c3oc4cc(I)ccc4c3oc2c1`, the inhibition entry in assay [1] is “inactive”.
As to `O=C(COc1c(F)cc(Br)cc1F)c1ccc(O)cc1`, in the assay filed under Rattus norvegicus [2], the Ratio is 0.85. Further, in assay [3], the Emax came to 94.6%.
The like results for `O=C(COc1ccc(Cl)cc1Cl)c1ccc(O)cc1` were, in that order, 0.94 and 92.3%.
Regarding `O=c1c2ccccc2oc2c1oc1cc(O)ccc12`, in assay [1], the inhibition result was “inactive”.
Turning to `O=Cc1ccc(OCC(=O)c2ccc(O)cc2)cc1F`, in the assay listed under Rattus norvegicus [2], the Ratio is 1. Besides, the Emax in assay [3] is 106%.
Consider `COc1ccc2c(=O)c3oc4ccc(I)cc4c3oc2c1`, for which the inhibition entry in assay [1] was “inactive”.
As for `O=C(COc1ccc(Br)cc1Cl)c1ccc(O)cc1`, the Ratio in the assay filed under Rattus norvegicus [2] was 0.95. Besides, the maximal effect (Emax) in [3] turned out to be 93.3%.
The like results for `O=C(COc1ccc(I)cc1)c1ccc(O)cc1` were, in that order, 0.83 and 98.3%.
In the case of `N#Cc1ccc(OCC(=O)c2ccc(O)cc2)cc1`, in the assay listed under Rattus norvegicus [2], the Ratio stood at 0.89. For the same compound, in assay [3], the Emax was found to be 92.6%.
For `O=C(COc1ccc(Br)cc1F)c1ccc(O)c(O)c1`, the Ratio in the assay listed under Rattus norvegicus [2] came to 0.76; in the assay listed under Rattus norvegicus [5], 0.79; in the assay filed under Rattus norvegicus [6], 0.95; in the assay filed under Rattus norvegicus [7] it was 0.91; in the assay listed under Rattus norvegicus [8], 0.91; in the assay listed under Rattus norvegicus [10] it was 0.93. The Ratio in the assay filed under Rattus norvegicus [13] was found to be 0.85. Moreover, in assay [3], the Emax came to 90.3%. Further, the EC50 in [9] was found to be 38.2 µM; in [12] it was 35.7 µM; in [14] it was 27 µM. Besides, the results for the negative logarithm of the EC50 (pEC50) in assay [9], in assay [12] and in assay [14] were 4.42, 4.53 and 4.6, respectively. Besides, the IC50 in assay [4] (read-out: IC50) is 3.44 µM; in [4] (read-out: pIC50 (converted)), 3.31 µM. Besides, the result in assay [11] was Active.
For the compound `O=C(COc1ccc([N+](=O)[O-])c([N+](=O)[O-])c1)c1ccc(O)cc1`, the Ratio in the assay listed under Rattus norvegicus [2] is 1. Further, in assay [3], the Emax came out at 101%.
`O=C(COc1ccc(Br)cc1F)c1cc(F)c(O)c(F)c1`: the Ratio in the assay listed under Rattus norvegicus [2] is below 0.6. In addition, the IC50 in assay [4] (read-out: IC50) is 1.25 µM; in assay [4] (read-out: pIC50 (converted)), 1.15 µM. In addition, in assay [11], the result was Active.
For the compound `COc1ccc(C(=O)COc2ccc([N+](=O)[O-])cc2)cc1`, the Ratio in the assay filed under Rattus norvegicus [2] worked out at 0.95. Moreover, in [3], the Emax amounted to 85.2%.
With `O=C(COc1ccc(C(F)(F)F)cc1)c1ccc(O)cc1`, the Ratio in the assay listed under Rattus norvegicus [2] turned out to be 0.91. For the same compound, the Emax in assay [3] amounted to 101%.
The like results for `COc1ccc(C(=O)COc2ccc(C(F)(F)F)cc2)cc1` were, in that order, 0.97 and 96.6%.
For `COc1ccc2c(c1)oc1c(=O)c3ccccc3oc12`, in [1], the inhibition entry is “inactive”.
For the compound `COc1ccc(C(=O)COc2ccc(I)cc2)cc1`, in the assay filed under Rattus norvegicus [2], the Ratio was determined as 0.97. Besides, the Emax in assay [3] amounted to 93.6%.
As for `O=c1c2ccc(O)cc2oc2c1oc1ccc(I)cc12`, the inhibition entry in assay [1] was “inactive”.
The same measure, in the same setting: with `O=c1c2ccccc2oc2c1oc1ccc(Cl)cc12` the entry was “inactive”.
In the case of `COc1ccc(OCC(=O)c2ccc(O)cc2)cc1OC`, the Ratio in the assay listed under Rattus norvegicus [2] came out at 0.99. In addition, the maximal response (Emax) in assay [3] is 96%.
As to `O=C(COc1cccc(O)c1)c1ccc(O)cc1`, the Ratio in the assay filed under Rattus norvegicus [2] turned out to be 1.03. Besides, the Emax in [3] came to 96.8%.
